Reference: ChEMBL document CHEMBL4007439, “Design, Synthesis, and Evaluation of a Novel Series of Oxadiazine Gamma Secretase Modulators for Familial Alzheimer's Disease” (J Med Chem, 2017)
Each block holds one compound with its values, some of them ahead of it. Activity calls are given as the source filed them. The rule behind the calls is not given here.

Legend:
[1] = Modulation of gamma-secretase in human H4 cells expressing human APP751 assessed as inhibition of amyloid beta 42 production incubated overnight by sandwich ELISA; assay type: cell-based
Outline: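 Aβ42 EC50 in H4 cells overexpressing WT human APP751; each value is the average of n > 2 assays, each run in duplicate.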

[2] = Unbound intrinsic clearance in rat hepatocytes; assay type: ADME, cell-based, Hepatocyte
[3] = Total drug uptake in mouse brain at 90 mg/kg, po measured at 6 hrs post dose; assay type: ADME, organism-based; details: read-out: Drug uptake
Outline: (§1)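 Mice dosed 90 mg/kg; brain Aβ42 lowering, total brain drug concentration and brain:plasma ratio measured 6 hours post-dose.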

[4] = Ratio of drug level in brain to plasma in mouse at 90 mg/kg, po measured at 6 hrs post dose; assay type: ADME, organism-based; details: read-out: BPR; outline: as §1
[5] = system: Mus musculus; test: Reduction in amyloid beta 42 levels in mouse brain at 90 mg/kg, po measured at 6 hrs post dose by ELISA; assay type: functional; outline: as §1
[6] = Total drug level in mouse brain at 30 mg/kg, po measured at 6 hrs post dose; assay type: ADME, organism-based; details: read-out: Drug uptake
Outline: (§2)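 Single oral dose of 30 mg/kg; brain (mouse, rat) and rat CSF Aβ42 and Aβ37 measured 6 h post-dose, expressed relative to vehicle; total and free brain drug levels and brain:plasma ratio taken at the same time.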

[7] = system: Mus musculus; test: Reduction in amyloid beta 42 levels in mouse brain at 30 mg/kg, po measured at 6 hrs post dose by ELISA; assay type: functional; outline: as §2
[8] = system: Brain; test: Unbound drug level in mouse brain at 30 mg/kg, po measured at 6 hrs post dose; assay type: ADME, organism-based; details: in vivo; outline: as §2
[9] = Ratio of drug level in brain to plasma in mouse at 30 mg/kg, po measured at 6 hrs post dose; assay type: ADME, organism-based; details: read-out: BPR; outline: as §2
[10] = Modulation of gamma-secretase (unknown origin); set-up: species or system Homo sapiens

EC50 [1]: 64 nM
Structure (SMILES): COc1nc(C2=NOCC3CN(c4ccc(Cl)cc4C(F)(F)F)CCN23)ccc1-n1cnc(C)c1 (single isomer, unassigned; (+))

EC50 ([1]; Homo sapiens): > 3000 nM
Structure (SMILES): COc1nc(C2=NOC[C@H]3[C@@H](Oc4ccc(F)cc4C)CCCN23)ccc1-n1cnc(C)c1

EC50 ([1]; Homo sapiens): 1360 nM
Structure (SMILES): COc1nc(C2=NOC[C@H](COc3ccc(F)cc3C)N2)ccc1-c1ocnc1C

CL free [2]: 255.1 L/h/kg
EC50 ([1]; Homo sapiens): 15 nM
concentration at 6 h [3]: 36 µM
Kp at 6 h [4]: 0.6
Structure (SMILES): COc1nc(C2=NOC[C@@H]3[C@H](Oc4ccc(Cl)cc4C(F)(F)F)CCCN23)ccc1-n1cnc(C)c1
inhibition in vivo at 90 mg/kg [5]: 32%

EC50 ([1]; Homo sapiens): 604 nM
Structure (SMILES): COc1nc(C2=NOC[C@H](COc3ccc(F)cc3C)N2)ccc1-c1cnn(C)c1

EC50 [1]: 307 nM
Structure (SMILES): COc1nc(C2=NOCC3CN(c4ccc(Cl)cc4C(F)(F)F)CCN23)ccc1-n1cnc(C)c1 (single isomer, unassigned; (-))

CL free [2]: 25.8 L/h/kg
concentration at 6 h [6]: 30.2 µM
EC50 ([1]; Homo sapiens): 8 nM
Drug uptake(free) [8]: 76 nM
Kp at 6 h [9]: 2.8
Structure (SMILES): COc1nc(C2=NOC[C@H](c3cc4ccccc4s3)N2)ccc1-n1cnc(C)c1
inhibition in vivo at 30 mg/kg [7]: 34%

EC50 ([1]; Homo sapiens): 197 nM
Structure (SMILES): COc1nc(C2=NOC[C@@H]3[C@H](Oc4ccc(F)cc4C)CCCN23)ccc1-n1cnc(C)c1

CL free [2]: 195.5 L/h/kg
EC50 ([1]; Homo sapiens): 98 nM
Structure (SMILES): COc1nc(C2=NOC[C@H](COc3ccc(F)cc3C)N2)ccc1-c1ccnc(C)c1

EC50 [10]: 35 nM
Structure (SMILES): COc1cc(N2CCC(C(=O)N3CCC[C@@H](Oc4ccc(Cl)cc4C(F)(F)F)C3)CC2)ccn1

EC50 ([1]; Homo sapiens): 109 nM
Structure (SMILES): COc1cc(C2=NOC[C@H](COc3ccc(F)cc3C)N2)ccc1-c1ccnc(C)c1
Activity [7]: inactive
